This passage reports GI50 and inhibition results from ChEMBL document CHEMBL3751740, “New MKLP-2 inhibitors in the paprotrain series: Design, synthesis and biological evaluations” (Bioorg Med Chem, 2016).

By GI50 is commonly meant the concentration that inhibits growth by half. Low values mean more potent growth inhibition, high ones less potent growth inhibition. By inhibition is commonly meant the change of the read-out against control, counted positive when it falls.

Assay [1] can be described thus: Growth inhibition of human MIAPaCa2 cells incubated for 4 days by WST-1 assay. The settings on record: MIA PaCa-2, 96 h. It is filed as functional. The method, boiled down:
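Cells were kept at 37 °C under 5% CO2 and plated on day 0 at 500–5000 cells/well. On day 1 they received ten concentrations from 0.0025 to 50 µM (final), in triplicate. On day 4 WST-1 was added, followed by 30 min–4 h incubation and absorbance at 450 nm. GI50 is the concentration killing 50% of cells.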
(Tetrazolium dyes change colour on reduction, which living cells bring about.)

Assay [2] concerns the target T1, Kinesin-like protein KIF23 (Homo sapiens) (UniProt Q02241).
T1 sequence (whole entry): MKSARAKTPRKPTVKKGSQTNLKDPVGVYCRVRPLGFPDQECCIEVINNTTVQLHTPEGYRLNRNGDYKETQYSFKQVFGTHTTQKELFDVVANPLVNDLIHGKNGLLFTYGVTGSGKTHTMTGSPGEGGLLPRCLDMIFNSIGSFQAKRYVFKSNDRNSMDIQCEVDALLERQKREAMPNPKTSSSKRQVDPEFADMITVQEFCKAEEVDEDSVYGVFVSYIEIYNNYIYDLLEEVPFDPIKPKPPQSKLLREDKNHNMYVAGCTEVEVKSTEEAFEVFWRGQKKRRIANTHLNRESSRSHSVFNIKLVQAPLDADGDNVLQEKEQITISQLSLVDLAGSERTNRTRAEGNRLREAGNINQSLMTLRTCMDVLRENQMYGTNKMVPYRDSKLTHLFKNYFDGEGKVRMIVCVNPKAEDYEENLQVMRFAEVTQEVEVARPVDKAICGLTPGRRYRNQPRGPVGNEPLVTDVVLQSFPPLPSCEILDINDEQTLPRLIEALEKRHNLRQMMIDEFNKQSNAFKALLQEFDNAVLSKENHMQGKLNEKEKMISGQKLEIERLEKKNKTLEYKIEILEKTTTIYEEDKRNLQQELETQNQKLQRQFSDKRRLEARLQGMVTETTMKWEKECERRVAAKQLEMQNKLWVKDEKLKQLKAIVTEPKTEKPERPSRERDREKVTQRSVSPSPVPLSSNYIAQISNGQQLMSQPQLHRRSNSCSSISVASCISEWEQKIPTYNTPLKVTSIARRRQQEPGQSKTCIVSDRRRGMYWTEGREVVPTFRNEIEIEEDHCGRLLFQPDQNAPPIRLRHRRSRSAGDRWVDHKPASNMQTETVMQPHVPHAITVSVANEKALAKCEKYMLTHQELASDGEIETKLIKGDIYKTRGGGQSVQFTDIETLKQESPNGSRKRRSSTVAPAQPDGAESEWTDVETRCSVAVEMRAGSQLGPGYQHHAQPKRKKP
In words: Inhibition of porcine brain microtubule-stimulated human recombinant GST-tagged MKLP1 ATPase activity at 1 mM by microplate reader in presence of Mg2+ ATP relative to control. The method, boiled down: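 Motor domain at 15 µM final, in 7.5 mM PIPES-NaOH pH 7.0 with […], 10 µM Taxol, ELIPA 1 and 2 reagents and 1.25 mg/mL microtubules. AMP-PNP, a slowly hydrolysable ATP analog and general ATPase inhibitor, tested at 1 mM. Reaction started with 1 mM Mg2+ATP at 22 °C and read kinetically at 360 nm. Run in triplicate.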

Each structure is given as a SMILES string.

`COc1ccc2[nH]cc(/C(C#N)=C/c3cccnc3)c2c1` yielded a GI50 in assay [1] of 5.5 µM.
As to `Nc1ncnc2c1ncn2[C@@H]1O[C@H](COP(=O)(O)OP(=O)(O)NP(=O)(O)O)[C@@H](O)[C@H]1O`, the inhibition in assay [2] was over 30%.
